Results gathered from unrelated publications.
Compare with care: the assays were run in different laboratories.
Target: Tyrosine-protein kinase FRK (FRK, Homo sapiens, UniProt P42685)

CC(C)(C)c1cc(C=C(C#N)C#N)cc(Br)c1O gave a remaining activity of 99.3% (enzyme activity; inhibitor; 0.5 µM).
Cn1cncc1[C@](O)(COc1ccc(C#N)cc1-c1ccc(OC(F)(F)F)cc1)c1ccc(C#N)cc1 has a remaining binding of 100% (cell-free assay; competition with immobilised ligand; 1 µM).
Cn1cc(-c2cccc(N3CCc4c(sc5c4CC(C)(C)C5)C3=O)c2CO)cc(Nc2ccncn2)c1=O gave an inhibition of 9% (enzyme activity; inhibitor; 1 µM).
For COc1cc(Nc2ncc(F)c(Nc3ccc4c(n3)NC(=O)C(C)(C)O4)n2)cc(OC)c1OC, the inhibition was 96% (binding; competition with immobilised ligand; 10 µM).
COc1ncccc1-c1cnn2ccc(N3CCN(C(=O)OC(C)C)CC3)nc12 has a remaining binding of 63% (binding; competition with immobilised ligand; 1 µM).
N#CC1(c2ccccn2)CCN(Cc2cc(C(=O)O)c(=O)n3ccccc23)CC1 has a remaining binding of 100% (cell-free assay; competition with immobilised ligand; 1 µM).
O=c1[nH]c2ccccc2n1C1CCN(Cc2ccc(-c3[nH]c4cc5ncnc5cc4nc3-c3ccccc3)cc2)CC1 has a remaining signal of 102% (cell-free assay; 0.5 µM).
The remaining binding of Nc1ncc(-c2nc(N3CCOCC3)nc(N3CCOCC3)n2)c(C(F)F)n1 is reported as 100% (binding; competition with immobilised ligand; 10 µM).
The inhibition of Cn1cc(-c2cc(F)cc(N3CCn4c(cc5c4CCCC5)C3=O)c2CO)cc(Nc2ccc(N3CCN(C4COC4)CC3)cn2)c1=O is reported as 15% (enzyme activity; inhibitor; 0.1 µM).
Cc1nn(C)cc1-c1nc2c(N3CCN(Cc4ccc(Cl)cc4)CC3)c(Cl)cnc2[nH]1 has a remaining binding of 100% (binding; competition with immobilised ligand; 1 µM).
